From ChEMBL document CHEMBL5257104, “Identification of a novel spirocyclic Nek2 inhibitor using high throughput virtual screening” (Bioorg Med Chem Lett, 2023)
Each block holds one compound with its values, some of them ahead of it. Calls of active or inactive are those of the source. No cut-off for these calls is given here.

How the values were obtained:
[1] = target: T1, Serine/threonine-protein kinase Nek2 (Homo sapiens, UniProt P51955); assay: Inhibition of human recombinant Nek2 in presence of 50 uM ATP by ADP-Glo kinase assay
T1 sequence (P51955 whole entry): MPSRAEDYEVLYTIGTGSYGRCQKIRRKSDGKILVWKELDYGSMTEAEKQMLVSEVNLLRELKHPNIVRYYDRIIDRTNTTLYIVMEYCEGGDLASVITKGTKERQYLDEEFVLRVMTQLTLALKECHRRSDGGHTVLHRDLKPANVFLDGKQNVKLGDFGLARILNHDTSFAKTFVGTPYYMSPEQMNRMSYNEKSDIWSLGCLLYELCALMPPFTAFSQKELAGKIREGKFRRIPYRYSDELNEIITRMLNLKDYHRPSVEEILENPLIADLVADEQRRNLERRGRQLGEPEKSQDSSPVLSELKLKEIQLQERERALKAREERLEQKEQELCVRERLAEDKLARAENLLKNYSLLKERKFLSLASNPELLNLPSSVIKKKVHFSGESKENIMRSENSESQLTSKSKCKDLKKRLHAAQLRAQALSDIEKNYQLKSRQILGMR
Summary of the method: (§1)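 Kinase activity was measured at 50 μM ATP using recombinant enzyme. A concentration-response curve was generated for each kinase, and IC50 was obtained by fitting the data.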

[2] = target: T1, Serine/threonine-protein kinase Nek2; assay: Inhibition of human recombinant Nek2 in presence of 150 uM ATP by ADP-Glo kinase assay
Summary of the method: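 Recombinant human Nek2 kinase activity assay run with ATP raised threefold, from the standard 50 μM to 150 μM. Inhibitor tested over a concentration series, and IC50 obtained by fitting the concentration-response curve.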

[3] = test system: A549; assay: Inhibition of Akt phosphorylation at S473 residue in human A549 cells by Western blotting analysis; type: cell-based; details: dose 5-20 µM
Summary of the method: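 A549 cells were treated for 24 h across several concentrations. Ser-473 phospho-Akt was detected by Western blot with GAPDH as the loading control. DMSO served as vehicle control and a reference Nek2 inhibitor as positive control.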

[4] = test system: MDA-MB-231; assay: Cytotoxicity against human MDA-MB-231 cells assessed as inhibition of cell growth by MTT assay; type: functional, cell-based
Summary of the method: (§2)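 Cell viability read by MTT assay across a range of concentrations. EC50 taken from the dose-response curve. See Supporting Information, Section III, for details not given here.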

[5] = test system: A549; assay: Cytotoxicity against human A549 cells assessed as inhibition of cell growth by MTT assay; type: functional, cell-based; summary of the method: as §2
[6] = test system: A549; assay: Antimigratory activity against human A549 cells at 50 to 100 uM by wound healing assay; type: functional, cell-based; details: dose 50-100 µM
Summary of the method: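 A549 monolayers were scratched and treated. Migration was judged by imaging wound boundaries at the initial scratch (t = 0) and at 24 hr post-treatment, compared with vehicle control.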

[7] = target: T2, Aurora kinase A (Homo sapiens, UniProt O14965); assay: Inhibition of Aurora A (unknown origin); summary of the method: as §1
T2 sequence (O14965 whole entry): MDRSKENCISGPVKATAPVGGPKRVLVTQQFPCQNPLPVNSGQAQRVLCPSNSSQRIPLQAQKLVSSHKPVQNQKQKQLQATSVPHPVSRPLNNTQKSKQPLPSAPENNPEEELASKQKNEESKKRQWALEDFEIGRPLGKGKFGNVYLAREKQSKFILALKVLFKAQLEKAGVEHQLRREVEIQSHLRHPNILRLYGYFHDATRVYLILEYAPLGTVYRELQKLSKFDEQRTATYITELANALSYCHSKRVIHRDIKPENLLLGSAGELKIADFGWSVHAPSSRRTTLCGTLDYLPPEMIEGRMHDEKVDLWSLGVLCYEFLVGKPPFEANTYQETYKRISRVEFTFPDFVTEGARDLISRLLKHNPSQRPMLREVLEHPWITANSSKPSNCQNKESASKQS

[8] = target: Serine/threonine-protein kinase Nek7 (Homo sapiens, UniProt Q8TDX7); assay: Inhibition of Nek7 (unknown origin); summary of the method: as §1
[9] = target: Cyclin-dependent kinase 1 (Homo sapiens, UniProt P06493); assay: Inhibition of CDK1 (unknown origin); summary of the method: as §1
[10] = target: Serine/threonine-protein kinase PLK1 (Homo sapiens, UniProt P53350); assay: Inhibition of Plk1 (unknown origin); summary of the method: as §1
Sequence of Serine/threonine-protein kinase PLK1 (P53350 whole entry): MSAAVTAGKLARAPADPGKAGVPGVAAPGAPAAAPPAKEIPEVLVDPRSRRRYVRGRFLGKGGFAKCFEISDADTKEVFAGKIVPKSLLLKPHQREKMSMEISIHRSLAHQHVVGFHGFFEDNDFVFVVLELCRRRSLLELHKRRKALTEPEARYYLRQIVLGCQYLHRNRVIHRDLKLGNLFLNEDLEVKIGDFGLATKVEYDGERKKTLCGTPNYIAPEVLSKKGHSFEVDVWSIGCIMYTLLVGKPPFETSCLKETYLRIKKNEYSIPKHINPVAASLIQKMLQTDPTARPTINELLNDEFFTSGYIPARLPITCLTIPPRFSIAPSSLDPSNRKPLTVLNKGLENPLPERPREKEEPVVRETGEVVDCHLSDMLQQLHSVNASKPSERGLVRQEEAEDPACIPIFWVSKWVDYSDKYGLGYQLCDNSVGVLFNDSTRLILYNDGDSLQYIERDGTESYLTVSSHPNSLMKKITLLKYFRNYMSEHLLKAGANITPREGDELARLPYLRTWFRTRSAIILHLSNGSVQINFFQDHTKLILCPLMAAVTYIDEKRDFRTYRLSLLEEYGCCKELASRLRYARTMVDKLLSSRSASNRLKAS

Sequence of Serine/threonine-protein kinase Nek7 (Q8TDX7 whole entry): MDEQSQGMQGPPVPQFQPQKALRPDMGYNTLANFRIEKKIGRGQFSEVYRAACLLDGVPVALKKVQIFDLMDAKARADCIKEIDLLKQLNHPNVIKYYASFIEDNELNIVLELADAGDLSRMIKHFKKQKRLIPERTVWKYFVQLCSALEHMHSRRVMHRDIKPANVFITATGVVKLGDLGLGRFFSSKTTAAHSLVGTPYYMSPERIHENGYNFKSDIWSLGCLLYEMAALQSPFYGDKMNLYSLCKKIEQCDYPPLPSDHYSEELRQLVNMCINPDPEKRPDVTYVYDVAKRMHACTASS
Sequence of Cyclin-dependent kinase 1 (P06493 whole entry): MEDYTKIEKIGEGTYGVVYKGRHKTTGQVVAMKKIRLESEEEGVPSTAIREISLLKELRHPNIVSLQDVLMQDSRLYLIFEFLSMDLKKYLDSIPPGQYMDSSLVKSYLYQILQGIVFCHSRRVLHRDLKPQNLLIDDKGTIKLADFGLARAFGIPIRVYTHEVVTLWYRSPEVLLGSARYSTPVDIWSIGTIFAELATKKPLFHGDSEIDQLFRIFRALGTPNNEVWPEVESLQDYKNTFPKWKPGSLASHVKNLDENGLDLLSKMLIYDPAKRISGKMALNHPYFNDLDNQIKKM

SMILES: O=C1NC2(CCN(C(=O)c3ccccc3)CC2)N=C1c1ccc(Br)cc1
IC50 [1]: 9.2 µM

SMILES: CCOC(=O)c1ccc(S(=O)(=O)N2CCC3(CC2)N=C(c2ccc(Br)cc2)C(=O)N3)cc1
IC50 [1]: 14.6 µM

SMILES: CN1CCC2(CC1)NCC(=O)N2
IC50 [1]: 58.1 µM

SMILES: O=C1NC2(CCN(S(=O)(=O)c3ccccc3)CC2)N=C1c1ccc(Br)cc1
IC50 [1]: 9.3 µM

SMILES: CS(=O)(=O)N1CCC2(CC1)NCC(=O)N2
IC50 [1]: 32.1 µM

SMILES: Cc1ccc(S(=O)(=O)N2CCC3(CC2)N=C(c2ccc(Br)cc2)C(=O)N3)cc1C
IC50 [1]: 12.3 µM

SMILES: Cc1cc(C)c(S(=O)(=O)N2CCC3(CC2)N=C(c2ccc(Br)cc2)C(=O)N3)c(C)c1
IC50 [1]: 9.8 µM

SMILES: O=C1CNC2(CCNCC2)N1
IC50 [1]: 32.5 µM

Compounds with a lower IC50 [1], results first:

IC50 [1]: 8.7 µM
SMILES: CC(C)(C)c1ccc(C2=NC3(CCN(S(C)(=O)=O)CC3)NC2=O)cc1

IC50 [1]: 8.1 µM
SMILES: O=C1NC2(CCN(S(=O)(=O)c3ccccc3)CC2)N=C1c1ccccc1

IC50 [1]: 6.8 µM
SMILES: O=C1NC2(CCN(S(=O)(=O)Cc3ccccc3)CC2)N=C1c1ccc(Br)cc1

IC50 [1]: 6 µM
SMILES: O=C1NC2(CCN(S(=O)(=O)c3ccccc3)CC2)N=C1c1ccc(Cl)cc1

IC50 [1]: 5.6 µM
SMILES: O=C1NC2(CCN(S(=O)(=O)c3cccs3)CC2)N=C1c1ccc(Br)cc1

IC50 [1]: 5 µM
SMILES: CC(C)(C)c1ccc(S(=O)(=O)N2CCC3(CC2)N=C(c2ccc(Br)cc2)C(=O)N3)cc1

IC50 [1]: 4.9 µM
SMILES: Cc1ccc(C2=NC3(CCN(S(C)(=O)=O)CC3)NC2=O)cc1

IC50 [1]: 4.5 µM
SMILES: O=C1NC2(CCN(S(=O)(=O)c3ccccc3)CC2)N=C1c1ccc(F)cc1

IC50 [1]: 3.2 µM
SMILES: Cc1ccc(C2=NC3(CCN(S(C)(=O)=O)CC3)NC2=O)cc1C

IC50 [2]: 17.1 µM | IC50 [1]: 2.4 µM | IC50 [7]: 21.3 µM | IC50 [8]: 28.8 µM | IC50 [9]: 29.3 µM | IC50 [10]: 20.4 µM
SMILES: CS(=O)(=O)N1CCC2(CC1)N=C(c1ccc(Br)cc1)C(=O)N2
inhibition [3]: Dose-Dependent Effect | IC50 [4]: 18.1 µM | IC50 [5]: 22.7 µM | Activity [6]: Active
